Results from ChEMBL document CHEMBL1148253, “Structure-activity requirements for the antiproliferative effect of troglitazone derivatives mediated by depletion of intracellular calcium” (Bioorg Med Chem Lett, 2004).
Activity calls are given as the source filed them. No cut-off for these calls is given here.

Columns and labels:
PC-12 [1] = assay: Phosphorylation of eukaryotic initiation factor 2 alpha (eIF2alpha) in PC12 cells, - = No phosphorylation; type: functional, cell-based; conditions: Rattus norvegicus
Method in brief: (§1)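 Cells treated with drug at 15 μM for 2 h. Extracts western blotted with anti-phospho-Ser51 eIF2α antibody. Tro is the positive control and DMSO the negative control. Scored +, ± or −.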

PC-12 [2] = assay: Concentration required for 50% inhibition of cell proliferation in PC12 cells using sulforhodamine B assay; type: functional, cell-based; conditions: Rattus norvegicus
Method in brief: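 Sulforhodamine B proliferation assay; cells exposed to drug for 5 days across 0.5 to 100 μM. IC50 is the concentration giving 50% inhibition of proliferation.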

[3] = Partition coefficient (logP); type: physicochemical; conditions: octanol/water
PC-12 [4] = assay: Tested for the intracellular Ca+2 release in PC12 cells; - = No release; type: functional, cell-based; conditions: Rattus norvegicus
Method in brief: (§2)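 Fluo-4-loaded cells treated with drug at 80 μM for 10 min and monitored for Ca2+ release from intracellular stores. Clotrimazole is the positive control. Scored +, ± or −.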

PC-12 [5] = assay: Tested for the intracellular Ca+2 release in PC12 cells; + = Release; type: functional, cell-based; conditions: Rattus norvegicus; method in brief: as §2
PC-12 [6] = assay: Phosphorylation of eukaryotic initiation factor 2 alpha (eIF2alpha) in PC12 cells, + = Phosphorylation; type: functional, cell-based; conditions: Rattus norvegicus; method in brief: as §1
PC-12 [7] = assay: Phosphorylation of eukaryotic initiation factor 2 alpha (eIF2alpha) in PC12 cells, +/- = Insignificant phosphorylation; type: functional, cell-based; conditions: Rattus norvegicus; method in brief: as §1
PC-12 [8] = assay: Tested for the intracellular Ca+2 release in PC12 cells; +/- = Insignificant release; type: functional, cell-based; conditions: Rattus norvegicus; method in brief: as §2

| SMILES | Activity (PC-12 [1]) | IC50 (PC-12 [2]) [µM] | logP ([3]; read-out: logP) | Activity (PC-12 [4]) | Activity (PC-12 [5]) | Activity (PC-12 [6]) | Activity (PC-12 [7]) | Activity (PC-12 [8]) | logP [3] |
| --- | --- | --- | --- | --- | --- | --- | --- | --- | --- |
| COc1ccc(CC2SC(=O)NC2=O)cc1 (stereo unspecified) | Not toxic | > 100 | 1.91 | Not toxic | – | – | – | – | – |
| O=C1N=C(O)S/C1=C\c1ccc(OCc2ccccc2)cc1 | Not toxic | 15 | – | Not toxic | – | – | – | – | – |
| Cc1c(C)c2c(c(C)c1O)CCC(C)(COc1ccc(CC3SC(=O)NC3=O)cc1)O2 (stereo unspecified) [TROGLITAZONE] | – | 15 | 4.46 | – | Active | Active | – | – | – |
| O=C1NC(=O)C(Cc2ccc(OCC3CCCCC3)cc2)S1 (stereo unspecified) | – | 26 | 3.94 | – | Release | – | +/- | – | – |
| O=C1NC(=O)/C(=C/c2ccc(OCC3CCC3)cc2)S1 | – | 13 | 2.54 | – | Phosphorylation | Phosphorylation | – | – | – |
| O=C1NC(=O)/C(=C/c2ccc(OCC3CC3)cc2)S1 | – | 23 | 1.99 | Not toxic | – | – | +/- | – | – |
| O=C1NC(=O)C(Cc2ccc(O)cc2)S1 (stereo unspecified) [GLITAZONE] | – | > 100 | 1.32 | Not toxic | – | – | +/- | – | – |
| CCOc1ccc(/C=C2\SC(=O)NC2=O)cc1 | – | 27 | 2.16 | Not toxic | – | – | +/- | – | – |
| O=C1NC(=O)C(Cc2ccc(OCC3CC3)cc2)S1 (stereo unspecified) | Not toxic | > 100 | 2.26 | Not toxic | – | – | – | – | – |
| O=C1NC(=O)/C(=C/c2ccc(O)cc2)S1 | Not toxic | 20 | 1.05 | Not toxic | – | – | – | – | – |
| CC(C)COc1ccc(CC2SC(=O)NC2=O)cc1 (stereo unspecified) | Not toxic | 25 | 3.36 | – | Release | – | – | – | – |
| O=C1NC(=O)/C(=C/c2ccc(OCC3CCCC3)cc2)S1 | – | – | 3.21 | – | – | – | – | – | – |
| CCCOc1ccc(/C=C2\SC(=O)NC2=O)cc1 | – | 7 | 2.69 | – | – | – | +/- | +/- | – |
| O=C1NC(=O)C(Cc2ccc(OCC3CCCCO3)cc2)S1 (stereo unspecified) | Not toxic | > 100 | 2.29 | Not toxic | – | – | – | – | – |
| CCC(C)(C)Oc1ccc(CC2SC(=O)NC2=O)cc1 (stereo unspecified) | – | 23 | 3.76 | – | Phosphorylation | Phosphorylation | – | – | – |
| O=C1N=C(O)S/C1=C\c1ccc(OCC2CCCC2)cc1 | – | 10 | – | – | Phosphorylation | Phosphorylation | – | – | – |

| SMILES | Activity (PC-12 [1]) | IC50 (PC-12 [2]) [µM] | logP ([3]; read-out: logP) | Activity (PC-12 [4]) | Activity (PC-12 [5]) | Activity (PC-12 [6]) | Activity (PC-12 [7]) | Activity (PC-12 [8]) | logP [3] |
| --- | --- | --- | --- | --- | --- | --- | --- | --- | --- |
| O=C1NC(=O)C(Cc2ccc(OCC3CCCC3)cc2)S1 (stereo unspecified) | – | 25 | 3.38 | – | Phosphorylation | Phosphorylation | – | – | – |
| O=C1NC(=O)C(Cc2ccc(OCc3ccccc3)cc2)S1 (stereo unspecified) | Not toxic | > 100 | 3.67 | Not toxic | – | – | – | – | – |
| CCOc1ccc(CC2SC(=O)NC2=O)cc1 (stereo unspecified) | – | > 100 | 2.43 | Not toxic | – | – | +/- | – | – |
| Cc1c(C)c2c(c(C)c1O)CCC(C)(COc1ccc(/C=C3/SC(=O)NC3=O)cc1)O2 (stereo unspecified) | – | 5 | 5.31 | – | Phosphorylation | Phosphorylation | – | – | – |
| O=C1N=C(O)S/C1=C\c1ccc(OCC2CCCCC2)cc1 | – | 14 | 3.66 | – | Phosphorylation | Phosphorylation | – | – | – |
| CCC(C)(C)Oc1ccc(/C=C2\SC(=O)NC2=O)cc1 | – | 15 | 3.49 | – | Phosphorylation | Phosphorylation | – | – | – |
| CC1(COc2ccc(CC3SC(=O)NC3=O)cc2)CCCCC1 (stereo unspecified) [CIGLITAZONE] | – | 20 | – | – | Active | Active | – | – | 5.07 |
| CC(C)COc1ccc(/C=C2\SC(=O)NC2=O)cc1 | – | 16 | 3.09 | Not toxic | – | – | +/- | – | – |
| COc1ccc(/C=C2\SC(=O)NC2=O)cc1 | Not toxic | 23 | 1.63 | Not toxic | – | – | – | – | – |
| O=C1NC(=O)/C(=C/c2ccccc2)S1 | Not toxic | > 100 | 1.71 | Not toxic | – | – | – | – | – |
| O=C1NC(=O)/C(=C/c2ccc(OCc3ccccc3)cc2)S1 | – | – | 3.4 | – | – | – | – | – | – |
| O=C1NC(=O)C(Cc2ccccc2)S1 (stereo unspecified) | Not toxic | > 100 | 1.99 | Not toxic | – | – | – | – | – |
| O=C1N=C(O)S/C1=C\c1ccc(OCC2CCCCO2)cc1 (stereo unspecified) | – | 22 | 2.02 | – | Phosphorylation | Phosphorylation | – | – | – |
| CCCOc1ccc(CC2SC(=O)NC2=O)cc1 (stereo unspecified) | – | 45 | 2.96 | Not toxic | – | – | +/- | – | – |
| O=C1NC(=O)C(Cc2ccc(OCC3CCC3)cc2)S1 (stereo unspecified) | Not toxic | > 100 | 2.81 | – | Release | – | – | – | – |
